From PubChem
GPR7 antag: blocks human GPR7 receptor signaling; P48145; GPR7-expressing cells, fluorescence antagonist assay; inhibition, % at 4.4 µM; 1.1% of 290,000 active; in the data active means inhibition above about 16%, passing the limit was not always enough;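 further: cells stimulated with the agonist NPW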
OX1R antag-1: OX1R (human) antagonism; O43613; OX1R-expressing cells, FRET antagonist read-out; inhibition, % at 6.6 µM; 1.8% of 330,000 active; in the data active means inhibition mostly above about 38%, no sharp cut-off; inactive means mostly below about 40%
Target sequence (O43613 whole entry, looked up): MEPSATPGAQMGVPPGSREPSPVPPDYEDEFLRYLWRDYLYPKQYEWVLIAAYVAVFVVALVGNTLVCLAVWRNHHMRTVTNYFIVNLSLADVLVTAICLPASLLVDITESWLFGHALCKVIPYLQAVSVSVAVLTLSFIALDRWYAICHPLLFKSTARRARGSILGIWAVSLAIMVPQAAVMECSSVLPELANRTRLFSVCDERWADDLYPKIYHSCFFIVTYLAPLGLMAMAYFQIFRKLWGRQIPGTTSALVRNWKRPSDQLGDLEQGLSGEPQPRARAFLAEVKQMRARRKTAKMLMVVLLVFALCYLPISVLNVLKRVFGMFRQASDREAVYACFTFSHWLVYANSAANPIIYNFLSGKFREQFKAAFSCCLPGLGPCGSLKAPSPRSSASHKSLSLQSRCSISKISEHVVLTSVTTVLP
OX1R antag-2: blocks the human orexin 1 receptor. inhibition, % at 5 µM. AID 434989. O43613. CHO/OX1R cells, Fluo-8 calcium fluorescence, orexin A. 0.43% of 330,000 active;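 active means inhibition above its plate's threshold, mean inhibition of all tested compounds on the plate plus 3 SD, cut at about 37% in these data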
TAAR1 antag: antagonists of human TAAR1; Q96RJ0; CHO RD-HGA16 TAAR1, Fluo-8 calcium fluorescence, antagonist; inhibition, % at 3 µM; 1.5% of 360,000 active; AID 624466;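 active means inhibition above a per-plate cutoff, the mean inhibition of test compounds on that plate plus 3 SD, cut at about 49% in these data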
Target sequence (Q96RJ0 whole entry, looked up): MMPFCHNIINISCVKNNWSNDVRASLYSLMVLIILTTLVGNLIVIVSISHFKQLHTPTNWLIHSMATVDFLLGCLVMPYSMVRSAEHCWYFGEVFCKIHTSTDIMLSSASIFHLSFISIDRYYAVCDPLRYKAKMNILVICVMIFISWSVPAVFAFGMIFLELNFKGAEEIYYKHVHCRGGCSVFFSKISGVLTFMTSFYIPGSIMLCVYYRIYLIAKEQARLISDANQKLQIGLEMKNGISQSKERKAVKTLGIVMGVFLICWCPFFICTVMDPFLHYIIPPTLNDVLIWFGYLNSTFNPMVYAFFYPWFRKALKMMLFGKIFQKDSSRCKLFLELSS
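Material: CHO RD-HGA16 cells bearing hTAAR1; compound dosing: one-point dosing, 3 µM nominal final; schedule: dye loading 75 min at 37 °C, then 30 min room temperature; measured by: calcium fluorescence with Fluo-8; control set: vehicle and agonist controls; replication: n of 1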
TAAR1 agonist: human TAAR1 agonism | CHO RD-HGA16 TAAR1, Fluo-8 calcium fluorescence; vehicle wells 0%, saturating PEA agonist 100% | activation, % at 3 µM | 0.99% of 360,000 active | AID 624467;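 active means activation above the mean activation of all test compounds in the run plus 3 SD, cut at about 38% in these data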
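test system = CHO RD-HGA16 cells carrying human TAAR1 plus Gα16 | schedule = 17-24 h seeding, 75 min 37 °C dye, 30 min RT | compound dosing = 3 µM single concentration | control set = DMSO and PEA EC100 | replicates = n 1 | signal = Fluo-8 fluorescence, 5 s baseline then 140 s kinetic read | measure = percent activation vs PEA EC100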
CHO parental Ca: signal in parental CHO cells, OX1R antagonist counter-screen; parental CHO-K1, ATP-induced calcium, Fluo-8 fluorescence; inhibition, % at 5.6 µM; 0.63% of 330,000 active; AID 463079;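 active means inhibition above that plate's mean sample inhibition plus 3 SD, cut at about 26% in these data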
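Measured by: calcium-sensitive Fluo-8 fluorescence / Test system: CHO parental line / Controls: ATP-challenged DMSO wells low, unchallenged DMSO wells high / Measure: % inhibition / Compound: single nominal dose of 5.6 µM per compound / Replicates: single well per compound, no replicates / Reagent: ATP as calcium-mobilizing challenge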
Each line names hits and unclear results; the compound was inactive in the other large screens. Compounds with a hit are over-represented: about 4.5% of the library has one in this group of screens.

COc1ccc(S(=O)(=O)Nc2ccccc2C(F)(F)F)cc1	none
COc1ccc(C(=O)C(CN2CCOCC2)c2ccccc2)cc1F (centres undefined)	GPR7 antag 35 (no result: OX1R antag-1, OX1R antag-2, CHO parental Ca)
CN(C)CCNS(=O)(=O)c1ccc(N2CCc3ccccc32)c([N+](=O)[O-])c1	none
CC(C)(C)c1ccc(OCC(=O)N(c2ccccn2)C2CCCCC2)cc1	CHO parental Ca 52
CC1=C(C(=O)OCC(Cl)(Cl)Cl)N2C(=O)C(NC(=O)Cc3ccccc3)C2SC1 (centres undefined)	TAAR1 antag 61
O=C(N/N=C/c1cc2c(c([N+](=O)[O-])c1)OCO2)c1ccncc1	OX1R antag-1 54.0
COc1ccc(-c2cc(C(=O)Nc3nc4c(C)cccc4s3)c3ccccc3n2)cc1OC	none
O=C(Nc1nccs1)c1ccc2ccccc2n1	OX1R antag-1 71
COC(=O)c1c(C)[nH]c(C(=O)C(C)OC(=O)C2CC(=O)N(c3ccc(C)cc3)C2)c1C (centres undefined)	OX1R antag-2 66, CHO parental Ca 46 (no result: GPR7 antag)
COc1ccc(CN(C)CC(=O)N2CCc3ccccc3C2)cc1	none
Cc1ccc(C(C)C)c(OCC(=O)NS(=O)(=O)c2ccc(Cl)cc2)c1	OX1R antag-1 59
CCOC(=O)C1(Cc2cccc(OC)c2)CCCN(C(=O)c2cc(C)oc2C)C1 (centres undefined)	none
O=C(Nc1ccc2c(c1)OCCO2)C(=O)c1c[nH]c2ccccc12	OX1R antag-1 50, TAAR1 antag 54
NC(=O)c1nsc(C(=O)N(c2cccc(F)c2)C(C(=O)NCc2ccccc2)c2ccc(O)cc2)c1N (centres undefined)	TAAR1 antag 52
O=C(Cc1cccs1)N=Nc1c(O)[nH]c2ccc(Br)cc12	none
O=[N+]([O-])c1cc(Cl)ccc1N1CCCC1	none
COc1cccc(/C=N/NC(=O)c2cc3c(OC)cccc3[nH]2)c1OC	OX1R antag-1 67, TAAR1 antag 55
CCCn1c2ccc(/C(C)=N\O)cc2c2cc(/C(C)=N/O)ccc21	none
C[C@@H](NC(=O)C(=O)c1c[nH]c2ccccc12)c1ccccc1	none (no result: GPR7 antag)
O=C1C(Nc2ccccc2)=C(N2CCCCC2)C(=O)c2ccccc21	none
COC(=O)C1=C(C)N(Cc2ccc(C(F)(F)F)cc2)C(=NCc2ccccc2C(F)(F)F)NC1c1ccccc1C(F)(F)F (centres undefined)	none (no result: GPR7 antag, OX1R antag-1, OX1R antag-2, CHO parental Ca)
CN(C(=O)CCS(=O)(=O)c1ccc2c(c1)oc(=O)n2C)C1CCCCC1	none
COc1cc2cc(C(=O)NC(C)c3cccc4ccccc34)c(N)nc2cc1OC (centres undefined)	none (no result: GPR7 antag, OX1R antag-1, OX1R antag-2, CHO parental Ca)
CNC(=O)c1c(NC(=O)c2ccc(S(=O)(=O)N3CCCc4ccccc43)cc2)sc2c1CCN(C)C2	none
COc1ccc(CCNC(=O)COc2ncnc3cc([N+](=O)[O-])ccc23)cc1	OX1R antag-1 53
COc1ccc(Cl)cc1NC(=O)NCCCl	none
CC(C)(C)n1cnc2cc(NS(=O)(=O)c3ccc(Br)cc3)ccc21	OX1R antag-2 60, CHO parental Ca 58
O=C(CNC(=O)c1ccccc1)NCC(=O)OCC(=O)c1ccc(F)cc1	none
Cc1cccc(-c2cc(C(=O)NCc3ccccn3)c3ccccc3n2)c1	TAAR1 antag 53
CCC1(C)OC(=O)N2CCc3c(C)[nH]c4c(C)ccc(c34)C21C (centres undefined)	GPR7 antag 18
CCCCN(Cc1ccco1)C(=O)C1CCCN(c2ncnc3c2nc2n3CCCCC2)C1 (centres undefined)	OX1R antag-1 40
CNC(=O)COC(=O)/C=C/c1cn(-c2ccccc2)nc1-c1ccc2c(c1)OCCO2	none
Cc1[nH]c2ccccc2c1CC(=O)Nc1ccc(Nc2cccnc2)c(-c2ccc(Oc3ccccc3)cc2)c1	none (no result: GPR7 antag, OX1R antag-1, OX1R antag-2, CHO parental Ca)
Cc1sc2ncnc(N3CCN(S(=O)(=O)c4ccc(C(C)(C)C)cc4)CC3)c2c1C	CHO parental Ca 51 (no result: GPR7 antag)
COc1ccc(OC)c(C(C)NS(=O)(=O)c2cccs2)c1 (centres undefined)	none (no result: GPR7 antag)
Oc1ccc(Oc2ccc(Oc3ccc(O)cc3)cc2)cc1	TAAR1 antag 51.3
COCOCCn1cc(CN2CCS(=O)(=O)N(Cc3ccc(-c4ccncc4)cc3)C(C(C)C)C2=O)nn1 (centres undefined)	none (no result: GPR7 antag, OX1R antag-1, OX1R antag-2, CHO parental Ca)
CCN1CCN(S(=O)(=O)c2ccc(OC)c(NC(=O)c3ccccc3)c2)CC1	none
CC1=C(C(=O)N(C(C)C)C(C)C)CC(CC(=O)NCCc2ccccn2)C(=O)N1Cc1ccc(F)cc1 (centres undefined)	TAAR1 agonist 38 (no result: GPR7 antag, OX1R antag-1, OX1R antag-2, CHO parental Ca)
COc1ccc(NC(=O)Cn2nnc(-c3ccccc3NS(=O)(=O)c3ccc(OC)cc3)n2)cc1	GPR7 antag 26, CHO parental Ca 39
O=C(C(=O)N1CCC(CNC(=O)c2cccs2)CC1)c1cc2ccccc2o1	none (no result: GPR7 antag, OX1R antag-1, OX1R antag-2, CHO parental Ca)
COc1ccc(C(C)=O)cc1CN1C(=O)C(Cc2ccccc2)ON=C1c1ncccc1C (centres undefined)	none (no result: GPR7 antag, OX1R antag-1, OX1R antag-2, CHO parental Ca)
C[C@@H]1CN([C@@H](C)CO)C(=O)c2cc(N(C)C)ccc2O[C@@H](C)CCCCO[C@@H]1CN(C)Cc1ccc2c(c1)OCO2	none (no result: GPR7 antag, OX1R antag-1, OX1R antag-2, CHO parental Ca)
CC(C)CCN(C(=S)Nc1cccc(F)c1)C1CCN(C(C)C)CC1	none
CCOc1ccc2nc(SCC(=O)c3ccccc3)sc2c1	none
CN(c1cccc(NC(=O)c2ccc(N(C)S(=O)(=O)c3ccccc3)cc2)c1)S(C)(=O)=O	OX1R antag-2 67, TAAR1 antag 63, CHO parental Ca 62
O=S(=O)(c1ccc(N2CCC(c3ccc(Cl)cc3)=N2)cc1)N(CCO)CCO	OX1R antag-2 46, CHO parental Ca 62
Cc1ccc(N=Nc2ccc(O)c3ncccc23)cc1C	none
COc1cc(OC)cc(C(=O)Nc2ccc(NC(=O)c3ccco3)c(Cl)c2)c1	GPR7 antag 25
CCC(CC)c1nnc(NC(=O)c2ccc3ccccc3n2)s1	OX1R antag-1 49
COc1ccc(NC(=O)c2cc(-c3cc(OC)c(OC)c(OC)c3)nc3ccccc23)cc1OC	TAAR1 antag 55
CC(C)(C)C(=O)Nc1cccc(-c2nc3ccccc3[nH]2)c1	none
Cc1cc(C)cc(NC(=S)NCCSc2ccc(Cl)cc2)c1	TAAR1 antag 57
CCc1nnc(N/N=C/c2ccccc2F)n1N	OX1R antag-1 74
O=C(Nc1cccc(-c2nc3ncccc3o2)c1)c1ccccc1	OX1R antag-1 56
